Measured values as given in ChEMBL document CHEMBL2176871, “Development of ligands at γ-aminobutyrric acid type A (GABAA) receptor subtype as new agents for pain relief” (Bioorg Med Chem, 2011).
Activity calls are given as the source filed them.

Tests used:
Bos taurus = species: Bos taurus; assay: Displacement of [3H]Ro151788 from GABA(A)/BzR in bovine cerebral cortex membrane at 10 uM; assay type: cell membranes
Outline: (§1)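 Bovine cerebral cortex membranes in 50 mM Tris-citrate pH 7.4; [3H]flumazenil displacement. Compounds first tested at a fixed 10 µM; Ki determined only when inhibition exceeded 80%, using at least six concentrations. Five experiments run in triplicate; IC50 obtained by iterative curve fitting and converted to Ki with the Cheng–Prusoff equation.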

Mus musculus [1] = assay: Antihyperalgesic activity against streptozotocin-induced hyperalgesia in Swiss albino mouse […] assessed as licking latency time at 30 mg/kg, po after 60 mins by hot plate test (reference value: 9.2 +/- 0.8 secs); assay type: functional
[2] = Displacement of [3H]Ro151788 from GABA(A)/BzR in bovine cerebral cortex membrane; assay type: cell membranes, Bos taurus; outline: as §1
Mus musculus [3] = assay: Anxiolytic-like activity in Swiss albino mouse at 10 to 30 mg/kg, po after 30 mins by light/dark box test; assay type: functional, organism-based
Outline: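 Male Swiss mice tested in a two-compartment light/dark box. Transfers between compartments and time spent in the lit side recorded. Compound given po 30 min before testing, in 10 ml/kg; flumazenil given i.p. for antagonism; 8 mice per group.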

Mus musculus [4] = assay: Analgesic activity in Swiss albino mouse abdominal constriction model assessed as decrease in number of acetic acid-induced writhing at 10 to 30 mg/kg, po after 30 mins; assay type: functional, organism-based; conditions: Abdomen
Outline: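 Male Swiss albino mice (23–30 g). Compounds given po in 1% CMC vehicle 30 min before the test. Acetic acid 0.6% injected i.p. at 10 ml/kg. Stretching movements were counted for 10 min, starting 5 min after the acetic acid injection. 8–15 mice per group.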

Mus musculus [5] = assay: Antihyperalgesic activity Swiss albino mouse […] assessed as licking latency time at 30 mg/kg, po after 60 mins by hot plate test (reference value: 17.9 +/- 1.1 secs); assay type: functional
Outline: (§2)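 Hot plate at 52.5 ± 0.1 °C in non-diabetic male Swiss mice. Latency to licking of fore or hind paws was timed before dosing and every 15 min up to 60 min after oral dosing. Mice with pretest latencies below 12 s or above 18 s were excluded. Cut-off was 45 s.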

Mus musculus [6] = assay: Antihyperalgesic activity Swiss albino mouse […] assessed as licking latency time at 30 mg/kg, po after 45 mins by hot plate test (reference value: 17.9 +/- 1.1 secs); assay type: functional; outline: as §2
Mus musculus [7] = assay: Antihyperalgesic activity against streptozotocin-induced hyperalgesia in Swiss albino mouse […] assessed as licking latency time at 30 mg/kg, po after 45 mins by hot plate test (reference value: 9.2 +/- 0.8 secs); assay type: functional
Mus musculus [8] = assay: Antihyperalgesic activity Swiss albino mouse […] assessed as licking latency time at 30 mg/kg, po after 30 mins by hot plate test (reference value: 17.9 +/- 1.1 secs); assay type: functional; outline: as §2
Mus musculus [9] = assay: Antihyperalgesic activity against streptozotocin-induced hyperalgesia in Swiss albino mouse […] assessed as licking latency time at 30 mg/kg, po after 15 mins by hot plate test (reference value: 9.2 +/- 0.8 secs); assay type: functional
Mus musculus [10] = assay: Antihyperalgesic activity Swiss albino mouse […] assessed as licking latency time at 30 mg/kg, po after 15 mins by hot plate test (reference value: 17.9 +/- 1.1 secs); assay type: functional; outline: as §2
Rattus norvegicus [11] = assay: Antinociceptive activity in Sprague-Dawley rat mononeuropathy pain model assessed as increase in injured paw pressure at 60 mg/kg, po after 45 mins by paw pressure test relative to non-treated control; assay type: functional
Outline: (§3)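 Chronic constriction injury: loose ligatures placed on the common sciatic nerve under chloral hydrate; contralateral sham dissection. Tested 14 days after surgery. Paw pressure applied at 32 g/s; threshold taken as the force causing the first struggle; cut-off 250 g; pretest outliers (<40 g or >75 g) excluded. Oral dosing in 10 ml/kg; read at 15, 30 and 45 min; compared with a CMC-treated group.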

Rattus norvegicus [12] = assay: Antinociceptive activity in Sprague-Dawley rat mononeuropathy pain model assessed as increase in injured paw pressure at 60 mg/kg, po after 15 mins by paw pressure test relative to non-treated control; assay type: functional; outline: as §3
Rattus norvegicus [13] = assay: Antinociceptive activity in Sprague-Dawley rat mononeuropathy pain model assessed as increase in injured paw pressure at 30 mg/kg, po after 15 mins by paw pressure test relative to non-treated control; assay type: functional; outline: as §3
Rattus norvegicus [14] = assay: Antinociceptive activity in Sprague-Dawley rat mononeuropathy pain model assessed as increase in injured paw pressure at 10 mg/kg, po after 45 mins by paw pressure test relative to non-treated control; assay type: functional; outline: as §3
Rattus norvegicus [15] = assay: Antinociceptive activity in Sprague-Dawley rat mononeuropathy pain model assessed as increase in injured paw pressure at 10 mg/kg, po after 30 mins by paw pressure test relative to non-treated control; assay type: functional; outline: as §3
Rattus norvegicus [16] = assay: Antinociceptive activity in Sprague-Dawley rat mononeuropathy pain model assessed as increase in injured paw pressure at 10 mg/kg, po after 15 mins by paw pressure test relative to non-treated control; assay type: functional; outline: as §3
Rattus norvegicus [17] = assay: Antinociceptive activity in Sprague-Dawley rat mononeuropathy pain model assessed as increase in injured paw pressure at 1 mg/kg, po after 30 mins by paw pressure test relative to non-treated control; assay type: functional; outline: as §3
Rattus norvegicus [18] = assay: Toxicity in Sprague-Dawley rat mononeuropathy pain model assessed as effect on contralateral paw pressure at 60 mg/kg, po after 45 mins by paw pressure test; assay type: organism-based; set-up: dose 60 mg/kg, route oral; conditions: in vivo, 0.75 h
Outline: (§4)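 Same sciatic-ligation rat model, 14 days after surgery. Threshold measured on the non-operated contralateral hind paw by analgesimeter at 32 g/s; first-struggle endpoint; 250 g cut-off; pretest rats outside 40–75 g rejected. Compound given po in 10 ml/kg; readings at 15, 30 and 45 min.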

Rattus norvegicus [19] = assay: Toxicity in Sprague-Dawley rat mononeuropathy pain model assessed as effect on contralateral paw pressure at 60 mg/kg, po after 30 mins by paw pressure test; assay type: organism-based; set-up: dose 60 mg/kg, route oral; conditions: in vivo, 0.5 h; outline: as §4
Rattus norvegicus [20] = assay: Toxicity in Sprague-Dawley rat mononeuropathy pain model assessed as effect on contralateral paw pressure at 60 mg/kg, po after 15 mins by paw pressure test; assay type: organism-based; set-up: dose 60 mg/kg, route oral; conditions: in vivo, 0.25 h; outline: as §4
Rattus norvegicus [21] = assay: Toxicity in Sprague-Dawley rat mononeuropathy pain model assessed as effect on contralateral paw pressure at 30 mg/kg, po after 45 mins by paw pressure test; assay type: organism-based; set-up: dose 30 mg/kg, route oral; conditions: in vivo, 0.75 h; outline: as §4
Rattus norvegicus [22] = assay: Toxicity in Sprague-Dawley rat mononeuropathy pain model assessed as effect on contralateral paw pressure at 30 mg/kg, po after 30 mins by paw pressure test; assay type: organism-based; set-up: dose 30 mg/kg, route oral; conditions: in vivo, 0.5 h; outline: as §4
Rattus norvegicus [23] = assay: Toxicity in Sprague-Dawley rat mononeuropathy pain model assessed as effect on contralateral paw pressure at 30 mg/kg, po after 15 mins by paw pressure test; assay type: organism-based; set-up: dose 30 mg/kg, route oral; conditions: in vivo, 0.25 h; outline: as §4
Rattus norvegicus [24] = assay: Toxicity in Sprague-Dawley rat mononeuropathy pain model assessed as effect on contralateral paw pressure at 10 mg/kg, po after 45 mins by paw pressure test; assay type: organism-based; set-up: dose 10 mg/kg, route oral; conditions: in vivo, 0.75 h; outline: as §4
Rattus norvegicus [25] = assay: Toxicity in Sprague-Dawley rat mononeuropathy pain model assessed as effect on contralateral paw pressure at 10 mg/kg, po after 30 mins by paw pressure test; assay type: organism-based; set-up: dose 10 mg/kg, route oral; conditions: in vivo, 0.5 h; outline: as §4
Rattus norvegicus [26] = assay: Toxicity in Sprague-Dawley rat mononeuropathy pain model assessed as effect on contralateral paw pressure at 1 mg/kg, po after 45 mins by paw pressure test; assay type: organism-based; set-up: dose 1 mg/kg, route oral; conditions: in vivo, 0.75 h; outline: as §4
Rattus norvegicus [27] = assay: Toxicity in Sprague-Dawley rat mononeuropathy pain model assessed as effect on contralateral paw pressure at 1 mg/kg, po after 30 mins by paw pressure test; assay type: organism-based; set-up: dose 1 mg/kg, route oral; conditions: in vivo, 0.5 h; outline: as §4
Rattus norvegicus [28] = assay: Toxicity in Sprague-Dawley rat mononeuropathy pain model assessed as effect on contralateral paw pressure at 1 mg/kg, po after 15 mins by paw pressure test; assay type: organism-based; set-up: dose 1 mg/kg, route oral; conditions: in vivo, 0.25 h; outline: as §4

SMILES: Cc1cnn2c1n[n+]([O-])c1ccc(OCc3ccccc3)cc12
- inhibition (Bos taurus): > 80%
- Time (Mus musculus [1]): 15.7 s
- Ki [2]: 4.66 nM
- Activity (Mus musculus [3]): Active
- Activity (Mus musculus [4]): inactive
- Time (Mus musculus [5]): 17.2 s
- Time (Mus musculus [6]): 18.5 s
- Time (Mus musculus [7]): 18.8 s
- Time (Mus musculus [8]): 18.1 s
- Time (Mus musculus [9]): 14.9 s
- Time (Mus musculus [10]): 17.2 s
- Activity (Rattus norvegicus [11]): 31.5 g
- Activity (Rattus norvegicus [12]): 50.1 g
- Activity (Rattus norvegicus [13]): 52.8 g
- Activity (Rattus norvegicus [14]): 30.4 g
- Activity (Rattus norvegicus [15]): 40.1 g
- Activity (Rattus norvegicus [16]): 48.7 g
- Activity (Rattus norvegicus [17]): 34.5 g
- Activity (Rattus norvegicus [18]): 57.2 g
- Activity (Rattus norvegicus [19]): 60.8 g
- Activity (Rattus norvegicus [20]): 59.9 g
- Activity (Rattus norvegicus [21]): 60.5 g
- Activity (Rattus norvegicus [22]): 63.8 g
- Activity (Rattus norvegicus [23]): 62.7 g
- Activity (Rattus norvegicus [24]): 63.5 g
- Activity (Rattus norvegicus [25]): 62.7 g
- Activity (Rattus norvegicus [26]): 59.1 g
- Activity (Rattus norvegicus [27]): 60.6 g
- Activity (Rattus norvegicus [28]): 57.3 g
